Assay results: ChEMBL document CHEMBL1139887, “Glycosides from the stem bark of Fraxinus sieboldiana” (J Nat Prod, 2007)

How the values were obtained:
[1] = Cytotoxicity against human BGC823 cells; format: cell-based; settings: BGC-823
[2] = test system: Liver microsomes; assay: Antioxidant activity in rat liver microsomes assessed as inhibition of ferrous-cystine-induced lipid peroxidation after 15 mins; format: functional, Microsome
Summary of the method: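 Microsomes from rat liver suspended in 100 mM Tris-HCl pH 7.4. Then 50 µM FeSO4 added and a further 15 min at 37 °C. Stopped with 20% TCA and spun. Supernatant heated with 0.67% TBA 10 min, read at 532 nm. Tested over several concentrations.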

[3] = test system: A2780; assay: Cytotoxicity against human A2780 cells; format: cell-based
[4] = Cytotoxicity against human Bel7402 cells; format: cell-based; settings: Bel-7402
[5] = test system: A549; assay: Cytotoxicity against human A549 cells; format: cell-based
[6] = test system: HCT-8; assay: Cytotoxicity against human HCT8 cells; format: cell-based
[7] = test system: Peritoneal macrophage cell; assay: Inhibition of LPS-induced TNFalpha secretion in C57BL/6J mouse peritoneal macrophages at 10 uM after 24 hrs; format: functional
Summary of the method: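 Macrophages from male C57BL6J mice, harvested 4 days after i.p. thioglycollate. Cells adhered 2 h, then 24 h at 37 °C with compound (10^-5 M final), LPS 1 µg/mL and 5% FCS. Supernatant put on L929 cells with actinomycin D 0.5 µg/mL for 20 h, then MTT 4 h, A570. Triplicate wells. Inhibition = (L−S)/(L−B)×100. Indomethacin reference.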

[8] = test system: Peritoneal macrophage cell; assay: Inhibition of LPS-induced TNFalpha secretion in C57BL/6J mouse peritoneal macrophages after 24 hrs; format: functional, cell-based

| IC50 [2] | Structure (SMILES) | IC50 [1] | IC50 [3] | IC50 [4] | IC50 [5] | IC50 [6] | inhibition at 10 µM [7] | IC50 [8] |
| --- | --- | --- | --- | --- | --- | --- | --- | --- |
| > 10 µM | COc1cc([C@@H](O)[C@H](O)CO)cc(OC)c1O[C@@H]1O[C@H](CO)[C@@H](O)[C@H](O)[C@H]1O | > 5 µM | > 5 µM | > 5 µM | > 5 µM | > 5 µM | 27.5% | – |
| > 10 µM | COc1cc(O[C@@H]2O[C@H](CO)[C@@H](O)[C@H](O)[C@H]2O)cc(OC)c1O[C@@H]1O[C@H](CO)[C@@H](O)[C@H](O)[C@H]1O | > 5 µM | > 5 µM | > 5 µM | > 5 µM | > 5 µM | 25.2% | – |
| > 10 µM | COc1cc([C@@H](O)[C@@H](O)CO)cc(OC)c1O[C@@H]1O[C@H](CO)[C@@H](O)[C@H](O)[C@H]1O | > 5 µM | > 5 µM | > 5 µM | > 5 µM | > 5 µM | 26.6% | – |
| 0.9 µM | OC[C@@]1(O)CO[C@@H](OC[C@H]2O[C@@H](OCCc3ccc(O)c(O)c3)[C@H](O)[C@@H](O)[C@@H]2O)[C@@H]1O | > 5 µM | > 5 µM | > 5 µM | > 5 µM | > 5 µM | 28.8% | – |
| > 10 µM | COc1cc(C(=O)OC[C@H]2O[C@@H](Oc3cc4ccc(=O)oc4cc3O)[C@H](O)[C@@H](O)[C@@H]2O)ccc1O[C@@H]1O[C@H](CO)[C@@H](O)[C@H](O)[C@H]1O | > 5 µM | > 5 µM | > 5 µM | > 5 µM | > 5 µM | 30.8% | – |

The remaining lines, values behind:

| Structure (SMILES) | IC50 [2] | IC50 [1] | IC50 [3] | IC50 [4] | IC50 [5] | IC50 [6] | inhibition at 10 µM [7] | IC50 [8] |
| --- | --- | --- | --- | --- | --- | --- | --- | --- |
| COc1cc(O[C@@H]2O[C@H](CO)[C@@H](O)[C@H](O)[C@H]2O)ccc1O[C@@H]1O[C@H](CO)[C@@H](O)[C@H](O)[C@H]1O | > 10 µM | > 5 µM | > 5 µM | > 5 µM | > 5 µM | > 5 µM | 16.3% | – |
| COc1cc(CCO[C@@H]2O[C@H](CO[C@@H]3OC[C@](O)(CO)[C@H]3O)[C@@H](O)[C@H](O)[C@H]2O)ccc1O | > 10 µM | > 5 µM | > 5 µM | > 5 µM | > 5 µM | > 5 µM | 44.3% | 1.6 µM |
| COc1cc([C@H](O)[C@@H](O)CO)cc(OC)c1O[C@@H]1O[C@H](CO)[C@@H](O)[C@H](O)[C@H]1O | > 10 µM | > 5 µM | > 5 µM | > 5 µM | > 5 µM | > 5 µM | 28.2% | – |
| CC1=C[C@@H](C2=C(C)CC[C@H](O[C@@H]3O[C@H](CO)[C@@H](O)[C@H](O)[C@H]3O)C2(C)C)[C@@H](/C=C(/C)C(=O)O)OC1 [FRAXINUACIDOSIDE] | > 10 µM | > 5 µM | > 5 µM | > 5 µM | > 5 µM | > 5 µM | – | – |
| COc1ccc2c(c1)c(CC(=O)O)c(C)n2C(=O)c1ccc(Cl)cc1 [INDOMETHACIN] | – | – | – | – | – | – | 33.2% | – |
| O=C(/C=C/c1ccc(O)c(O)c1)OC[C@H]1O[C@H]2OC[C@H](c3ccc(O)c(O)c3)O[C@@H]2[C@@H](O)[C@@H]1O [PLANTASIOSIDE] | – | – | – | – | – | 3.4 µM | – | – |
